RAM inhibit = inhibitors of the yeast RAM network. S. cerevisiae dse1pr::URA3 reporter, 5-FOA growth OD615, 2 d; analog-sensitive cbk1-as2 kinase mutant strain. inhibition, % at 50 µM. actives 1.8% (n = 190,000). AID 868;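 active = inhibition above a set limit, 3 SD over mean compound inhibition, cut at about 8.4% in these data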;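 note: 0% = DMSO-only wells with no growth and 100% = 10 µM 1-NA-PP1 full growth; inhibition rescues growth on 5-FOA so higher OD means more RAM inhibition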
Mdm2 ligase inh = blocks human Mdm2 ubiquitin ligase activity; actives 0.11% (n = 210,000); AID 1230; cell-based MDM2 ubiquitination luciferase reporter, 2 h; 0 = plate control, 100 = twice control, blank-subtracted; signal enhancement, % at 5 µM;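 active = signal enhancement of 30% or more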;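 note: luminescence tracks abundance of the self-degrading MDM2-luciferase fusion protein; higher signal means inhibition of MDM2 E3 ligase activity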
Target sequence (Q00987 whole entry, looked up, the tested form may be a part): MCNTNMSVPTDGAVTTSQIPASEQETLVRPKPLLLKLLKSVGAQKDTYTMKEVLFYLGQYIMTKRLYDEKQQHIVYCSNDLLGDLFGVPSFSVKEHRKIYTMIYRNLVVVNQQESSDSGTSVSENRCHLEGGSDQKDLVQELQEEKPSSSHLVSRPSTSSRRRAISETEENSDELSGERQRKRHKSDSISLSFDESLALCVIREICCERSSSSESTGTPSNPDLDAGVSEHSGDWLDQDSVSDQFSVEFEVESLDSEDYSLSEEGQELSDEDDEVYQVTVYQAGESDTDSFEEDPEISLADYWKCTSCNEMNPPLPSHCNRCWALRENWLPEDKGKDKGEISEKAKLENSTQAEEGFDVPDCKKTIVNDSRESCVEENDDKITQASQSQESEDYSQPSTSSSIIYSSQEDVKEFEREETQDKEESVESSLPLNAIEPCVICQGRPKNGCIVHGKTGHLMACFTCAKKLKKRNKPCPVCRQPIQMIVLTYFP
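Assay system: mammalian cells stably expressing self-ubiquitinating, self-degrading MDM2 E3–luciferase fusion. Quantity: 2000 cells in each well. Medium: DMEM culture medium. Compound dosing: single-point 5 µM. Timing: cell settling 4 h, compound treatment 2 h, both 37 °C. Technique: luciferase luminescence. Read-out basis: percent signal gain over controls, blank-subtracted. Benchmarks: plate controls and plate blanks.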
Measles CPE = protection of cells from measles virus; actives 1.5% (n = 140,000); protection (pct of control), % at 4 µM; Measles virus-infected cells, CPE protection, absorbance; in the data active = protection mostly above about 24%, no sharp cut-off; inactive = mostly below about 26%
Yeast life ext = extends the lifespan of yeast. S. cerevisiae growth with nicotinamide, OD615; deaD strain in restrictive glucose medium. inhibition of the nicotinamide effect, % at 10 µM. actives 0.68% (n = 130,000);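 active = inhibition above a set limit, placed 3 SD over the median of all compounds, cut at about 26% in these data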;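 note: 0% = nicotinamide-treated wells and 100% = cells grown without nicotinamide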
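Assay system: engineered S. cerevisiae DeaD replicative-lifespan strain, galactose-grown log-phase cells; medium: restrictive CSMM-D dextrose medium; also added: nicotinamide, 1.5 mM, co-present with compound; schedule: 48 h compound exposure at 30 °C, humidified; detection: absorbance at 615 nm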
Insulin prom inh = TRM-6 insulin promoter activity inhibition; AID 1273; actives 0.9% (n = 130,000); TRM-6 cells, insulin promoter-eGFP reporter, imaging; reporter expression induced with tamoxifen; inhibition, % at 2 µM;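 active = inhibition above the mean plus 3 SD, with well images judged a real hit on visual review, cut at about 60% in these data, passing the limit was not always enough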
Yeast growth inh = chemicals that inhibit yeast BB579 growth in restrictive medium (lifespan-shortening candidates) | S. cerevisiae BB579 growth, OD615, 48 h | inhibition, % at 10 µM | actives 0.51% (n = 140,000) | AID 804;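 active = inhibition above a set limit, 3 SD over the mean compound inhibition, cut at about 44% in these data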
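Test system: S. cerevisiae DeaD strain BB579 yeast; Medium: restrictive CSMM-D medium; Compound: one dose, 10 µM compound with 0.25% DMSO; Incubation: 4 h cell preincubation, 48 h compound exposure, 30 °C humidified; Signal: OD at 615 nm; Benchmarks: amphotericin B at 10 µg/mL as positive control.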
RAM 5-FOA = restores 5-FOA growth of efflux-deficient yeast. 1,200 tested, under 10 active. max inhibition, %. shares compounds with RAM inhibit. S. cerevisiae efflux-deficient reporter strain, 5-FOA growth OD615, 2 days; call rule not given here;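 note: plate controls were vehicle for no effect and reference inhibitor for full effect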
An asterisk follows results filed as active; nt = not tested or not shown. An excerpt weighted towards active compounds, which were near 4% of everything screened.

SMILES	RAM inhibit	Mdm2 ligase inh	Measles CPE	Yeast life ext	Insulin prom inh	Yeast growth inh	RAM 5-FOA
CCCCNC(=O)c1ccc2c(c1)N(CC)C(=O)CS2	0.2	-4.5	0.6	-0.5	nt	-33.4	nt
COc1cccc(NC(=O)CSc2nnc(COc3ccc4c(c3)CCCC4)o2)c1	12.1*	2.4	15.4	nt	11.1	-19.5	2.1
Cc1ccc(N(CC(=O)Nc2cccc(C)c2)S(=O)(=O)c2cccc3nonc23)cc1	1.3	-15.7	13.3	-2.5	nt	-37.5	nt
C=CCn1c(SCc2cc(C(C)=O)ccc2OCC)nc2ccccc2c1=O	16.1*	4.3	0.1	4.9	-66.7	-32.5	3.1
Cc1cc(C)nc(N2N=C(CSc3ccc(Cl)cc3)CC2=O)n1	13.1*	-4.3	nt	nt	-15.0	nt	1.1
O=C(CN(Cc1cccs1)C(=O)CNS(=O)(=O)c1ccccc1)NC1CCCC1	2.9	-13.1	nt	nt	nt	nt	nt
O=C1CN(C(=O)CSc2nc(-c3ccc(Cl)cc3)cs2)c2ccccc2N1	1.5	0.9	15.6	-3.4	nt	-12.6	nt
COc1ccc2cc(C(=O)N3CCCCCC3)sc(=O)c2c1OC	-0.3	-15.2	7.5	-4.4	-50.0	4.1	nt
Cc1ccc(NC(=O)c2cc(S(=O)(=O)NCCC3=CCCCC3)ccc2F)cc1F	2.5	0.0	nt	-2.7	-34.4	-14.3	nt
COc1cccc(-c2cc(C(=O)Nc3ccn(Cc4ccc(C)cc4)n3)no2)c1	17.2*	-9.9	nt	nt	nt	nt	2.5
C=CCn1c(CCc2cc(C(C)(C)C)c(O)c(C(C)(C)C)c2)n[nH]c1=S	3.2	-18.4	nt	nt	21.4	nt	nt
COC(=O)c1cc2c(ccn2-c2ccc(F)cc2)n1Cc1ccc(OC)cc1	15.3*	-1.1	12.5	5.6	29.7	-31.9	4.0
CCOCCCNC(=O)c1cc(=O)n(Cc2cccc(C)c2)c2ccccc12	11.8*	-8.6	nt	nt	-25.0	nt	1.2
COc1ccc(OC)c(NC(=O)CSc2ccc3ccccc3c2)c1	8.4	-3.2	7.5	-7.8	2.6	-9.4	nt
Cc1cc(S(=O)(=O)N(Cc2cccs2)Cc2ccccc2F)ccc1-n1cnnn1	12.6*	-5.8	11.4	15.5	8.3	-42.4	2.0
CCN(Cc1ccccc1)S(=O)(=O)c1ccc(S(=O)(=O)N(Cc2cccc(OC)c2)CC2CCCO2)cc1 (stereo not drawn)	16.2*	-9.5	23.3	-0.5	-21.7	-51.2	5.7
CC(C)CCOc1ncnc2c1sc1nc3c(cc12)CSC(C)(C)C3	13.1*	nt	10.4	nt	6.2	-3.8	3.0
Cc1c(-c2nnc(SCC(=O)O)n2-c2ccccc2Br)nnn1-c1ccccc1	2.0	-19.5	10.3	6.0	0.0	-33.5	nt
COc1ccc(NC(=O)c2sccc2SCc2cccc(C(F)(F)F)c2)cc1	16.5*	-1.2	9.2	-12.2	-22.7	-36.0	3.7
COc1ccc2nc(NC(=O)C3CCN(S(=O)(=O)c4cnc[nH]4)CC3)sc2c1	0.3	-22.2	10.0	-7.1	nt	-13.1	nt
COC(=O)CSc1nnc(CNC(=O)c2cccs2)n1-c1cc(OC)ccc1OC	-1.8	-3.8	18.9	-10.3	nt	-34.7	nt
O=S(=O)(c1ccc(F)cc1)n1ccc(-c2cccc(OCc3ccc(Cl)cc3Cl)c2)n1	11.5*	0.9	2.7	-6.3	-37.5	-55.6	1.9
O=C(CN(C(=O)CCC(=O)Nc1ccccn1)c1ccc2c(c1)OCCO2)NCCc1ccccc1	15.2*	7.2	5.8	nt	nt	-44.8	1.4
COc1cccc(NC(=S)NCCC(c2ccccc2)c2ccccc2)c1	12.1*	-4.2	36.1	-13.8	nt	24.3	3.9
COc1ccc(CCC(=O)NNC(=S)Nc2cccc(C(C)=O)c2)cc1	0.1	-14.6	nt	nt	-129.4	nt	nt
SMILES	RAM inhibit	Mdm2 ligase inh	Measles CPE	Yeast life ext	Insulin prom inh	Yeast growth inh	RAM 5-FOA
O=C(COC(=O)c1ccccc1Nc1ccc(SC(F)F)cc1)NC1CC1	12.5*	-3.1	3.9	-0.6	-29.6	-2.3	2.4
CN(C)c1nc(SCCOC(=O)COc2ccc(Cl)cc2Cl)nc(N(C)C)n1	11.6*	-17.4	105.1*	0.5	2.9	-29.1	3.1
CC(C)SCCCCOc1ccc2ccccc2c1	12.1*	-18.4	11.8	-13.2	nt	-58.1	2.6
COc1ccc(-c2noc(CCC(=O)N3CCN(c4cc(C)ccc4C)CC3)n2)cc1	3.7	-4.0	5.0	-16.9	-17.9	-25.3	nt
CCCCn1c(SCc2nc3ccccc3s2)nc2ccccc2c1=O	12.7*	-11.1	4.5	5.9	nt	-37.7	2.6
CCCC(=O)N1CCN(c2ccc([N+](=O)[O-])cc2Cl)CC1	0.1	-4.5	5.5	-5.7	20.5	-23.1	nt
COc1ccc(C(=O)NNC(=O)C(Cc2ccc(O)cc2)NC(=O)c2ccccc2NC(=O)c2ccc(OC)cc2)cc1 (stereo not drawn)	11.5*	-2.4	8.8	6.2	21.6	-27.3	4.0
O=C(OC(c1ccc(NS(=O)(=O)c2ccccc2)cc1)(C(F)(F)F)C(F)(F)F)c1ccccc1	12.6*	-23.7	3.6	9.6	58.3	-14.9	1.8
COc1ccc(-c2nc3ccccc3c(=O)n2CCOc2ccccc2C)cc1	21.0*	1.7	19.8	11.1	nt	-55.5	7.1
C=CCNC(=S)NNc1nc2c(c(=O)[nH]1)C1(CCCCC1)Cc1ccccc1-2	6.5	-9.6	19.9	0.4	25.9	-37.2	nt
O=c1c2ccccc2nnn1Cc1cccc2ccccc12	1.4	-10.4	nt	nt	-18.2	nt	nt
CCOC(=O)c1c(C)[nH]c(C)c1C(=O)COC(=O)/C=C/c1cccc(C(F)(F)F)c1	22.7*	1.9	5.9	-1.1	13.7	-6.6	2.7
Cc1ccc2[nH]c(=O)cc(C(=O)OCC(=O)c3ccccc3)c2c1	15.3*	2.5	9.5	-3.0	50.0	-21.8	1.1
CN1CCOC(=O)/C1=N/Nc1cc(Cl)ccc1Cl	3.8	-21.4	nt	nt	nt	nt	nt
Cc1noc(C)c1S(=O)(=O)N(C)CC(=O)Nc1ccc(F)cc1	1.7	-10.1	7.0	-7.3	-45.8	-6.8	nt
COc1ccc(F)cc1S(=O)(=O)N1CC(C)CC(C)C1 (stereo not drawn)	0.9	-6.3	2.9	-12.5	-19.2	-48.9	nt
COC(=O)c1ccccc1NC(=S)NC(=O)COc1ccccc1Cl	4.2	22.9	35.8	-23.3	44.4	-17.2	nt
COCC(=O)Nc1ccc(C(C)C)cc1	-0.1	-6.0	12.3	-8.2	0.0	-45.5	nt
CCOc1ccc(N2CC(C(=O)Nc3ccccc3N3CCOCC3)CC2=O)cc1 (stereo not drawn)	-0.9	-2.0	14.0	-7.4	20.0	-20.2	nt
CCCOc1ccc(-c2nn(-c3ccccc3)cc2/C=C2\SC(N)=NC2=O)cc1C	12.6*	-10.8	16.8	6.6	25.9	-25.7	9.1
COC(=O)c1ccccc1NC(=O)c1cccc(COc2ccccc2Cl)c1	12.2*	11.1	3.8	-7.4	-7.0	-12.2	3.3

Compound activity from PubChem BioAssay.
